Calls of active or inactive are those of the source. The calls are words filed in the database; no cut-off is given here.
Tests used:
[1] = Induction of apoptosis in human HeLaC3 cells assessed as yellow fluorescent protein/cyan fluorescent protein emission ratio at 100 uM after 72 hrs by FRET assay; assay type: functional, HeLa C3
Method in brief: (§1)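 Caspase-3 FRET biosensor (CFP–DEVD–YFP) HeLa-C3 cells were grown in MEM with 10% FBS, penicillin and streptomycin at 37 °C in 5% CO2. 7500 cells per well were seeded and given compound after 12–16 h (DMSO stock ≥1000× working concentration). A YFP/CFP ratio ≤3 was scored as apoptosis. Triplicates, three repeats.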

[2] = Induction of apoptosis in human HeLaC3 cells assessed as yellow fluorescent protein/cyan fluorescent protein emission ratio at 50 uM after 72 hrs by FRET assay; assay type: functional, HeLa C3; method in brief: as §1
[3] = Induction of apoptosis in human HeLaC3 cells assessed as yellow fluorescent protein/cyan fluorescent protein emission ratio at 25 uM after 72 hrs by FRET assay; assay type: functional, HeLa C3; method in brief: as §1
[4] = Cytotoxicity against human HeLa cells after 72 hrs by MTT assay
HeLa C3 [5] = assay: Induction of apoptosis in human HeLaC3 cells assessed as morphological changes at 50 uM after 24 to 72 hrs; assay type: functional, cell-based
Method in brief: (§2)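 Compound-treated HeLa-C3 biosensor cells were photographed under a microscope at 24, 48 and 72 h. Paclitaxel 500 nM was the positive control and untreated cells the negative control. Cell shrinkage and detachment from the plate were taken as apoptotic morphology.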

HeLa C3 [6] = assay: Induction of apoptosis in human HeLaC3 cells assessed as morphological changes at 100 uM after 24 to 72 hrs; assay type: functional, cell-based; method in brief: as §2
HeLa C3 [7] = assay: Induction of apoptosis in human HeLaC3 cells assessed as morphological changes at 25 uM after 24 to 72 hrs; assay type: functional, cell-based; method in brief: as §2
HeLa C3 [8] = assay: Induction of apoptosis in human HeLaC3 cells at 25 uM after 72 hrs; assay type: functional, cell-based
Method in brief: as §1, with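 “concentration). Plates were excited at 440 nm, with emission read at 486 (CFP) and 535 (YFP) nm, for up to 72 h.” for “concentration).”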

| SMILES | Ratio [1] | Ratio [2] | Ratio [3] | IC50 [4] | Activity (HeLa C3 [5]) | Activity (HeLa C3 [6]) | Activity (HeLa C3 [7]) | Activity (HeLa C3 [8]) |
| --- | --- | --- | --- | --- | --- | --- | --- | --- |
| C=C(C)[C@H](CC=C(C)C)C[C@@]12C[C@@H](CC=C(C)C)C(C)(C)[C@@](CC(O)C(C)(C)O)(C(=O)C(C(=O)c3ccc(O)c(O)c3)=C1O)C2=O (stereo partly specified) | >3 | >3 | >3 | 23 µM |  |  |  |  |
| C=C(C)[C@H](CC=C(C)C)C[C@@]12C[C@@H](CC=C(C)C)C(C)(C)[C@@](CCC(C)(C)O)(C(=O)C(C(=O)c3ccc(O)c(O)c3)=C1O)C2=O [GARCIMULTIFLORONE D] | <=3 | <=3 | >3 | 17.5 µM | Active |  |  |  |
| C=C(C)C(O)C[C@H](C[C@@]12C[C@@H](CC=C(C)C)C(C)(C)[C@@](CC=C(C)C)(C(=O)C(C(=O)c3ccc(O)c(O)c3)=C1O)C2=O)C(=C)C (stereo partly specified) [GARCIMULTIFLORONE E] | <=3 | >3 | >3 | 14.3 µM |  | Active |  |  |
| C=C(C)[C@H](CC=C(C)C)C[C@@]12C[C@@H](CC(O)C(C)(C)O)C(C)(C)[C@@](CC=C(C)C)(C(=O)C(C(=O)c3ccc(O)c(O)c3)=C1O)C2=O (stereo partly specified) [GARCIMULTIFLORONE F] | <=3 | <=3 | >3 | 14.9 µM | Active |  |  |  |
| C=C(C)[C@H](CC=C(C)C)C[C@@]12C[C@@H](CC=C(C)C)C(C)(C)[C@@](CC=C(C)C)(C(=O)C(C(=O)c3ccc(O)c(O)c3)=C1O)C2=O [GUTTIFERONE F] | <=3 | <=3 | >3 |  | Active |  |  |  |
| CC(C)=CC[C@@H]1C[C@]23C[C@H](CC=C(C)C)C(C)(C)[C@](CC=C(C)C)(C(=O)C(C(=O)c4ccc(O)c(O)c4)=C2OC1(C)C)C3=O [ISOXANTHOCHYMOL] | >3 | >3 | <=3 |  |  |  | Active | Active |
| O=C1c2c(O)cc(O)cc2O[C@H](c2ccc(O)cc2)[C@H]1c1c(O)cc(O)c2c(=O)cc(-c3ccc(O)c(O)c3)oc12 [MORELLOFLAVONE] | >3 | >3 | >3 |  |  |  |  |  |

Reference: ChEMBL document CHEMBL1212906, “Apoptotic effects of polyprenylated benzoylphloroglucinol derivatives from the twigs of Garcinia multiflora” (J Nat Prod, 2010)
